Source: publication PMC3873380 (Molecular pharmaceutics, 2013)

Test system: SK-OV-3 cells
Experiment: Confocal microscopy on live cells
Type: cell-based, human
Details: F′-PEpYLGLD 5 μM alone, opti-MEM, 2 h, 37 °C
In short: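 SK-OV-3 seeded at 1 × 10^5 cells/well on coverslips overnight in EMEM, then rinsed with opti-MEM. Exposed to treatments in opti-MEM for 2 h at 37 °C, washed three times with PBS and mounted. Imaged by laser scanning confocal, 20× objective, sequential frame mode. Channels: FITC (ex 488, em 500–550 nm), DAPI (ex 405, em 425–475 nm), DIC.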

Substance: F′-PEpYLGLD
- intracellular fluorescence of F′-PEpYLGLD alone (confocal): No green fluorescence was observed
